In ChEMBL document CHEMBL4689842, “EUbOPEN Chemogenomics Library wave 1” (2021):

Legend:
Format in all cases: toxicity, cell-based
HEK-293T = assay: Incucyte cell viability with HEK293T; conditions: human, 10 µM, compound concentration 10 uM; also: filed as whole numbers so only -1 and 0 and 1 occur
U2OS = assay: Incucyte cell viability with U2OS; conditions: human, 10 µM, compound concentration 10 uM; also: filed as whole numbers so only -1 and 0 and 1 occur
Fibroblast = assay: Multiplex assay against human fibroblast
How it was run: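 Live cells were stained at seeding with Hoechst33342, BioTracker Green Microtubule Cytoskeleton Dye, MitoTracker Red and Annexin V Alexa Fluor 680. Following compound addition, they were imaged on a CQ1 microscope at 37°C and 5% CO2 and gated by CellPathfinder machine learning into Hoechst high-intensity objects or normal cells, with normal cells split into healthy, pyknosed or fragmented nuclei and pyknosed cells into mitotic or apoptotic. Tubulin, mitochondrial-mass and membrane-permeability phenotypes are per cents of healthy-nucleus cells.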

[1] = 0 h, replicate number 1, timepoint 0 hours
[2] = 12 h, replicate number 1, timepoint 12 hours
[3] = 18 h, replicate number 1, timepoint 18 hours
[4] = 24 h, replicate number 1, timepoint 24 hours
[5] = 12 h, 1 µM, compound concentration 1 uM, replicate 1
[6] = 12 h, 1 µM, compound concentration 1 uM, replicate 2
[7] = 12 h, 10 µM, compound concentration 10 uM, replicate 1
[8] = 12 h, 10 µM, compound concentration 10 uM, replicate 2
[9] = 24 h, 1 µM, compound concentration 1 uM, replicate 1
[10] = 24 h, 1 µM, compound concentration 1 uM, replicate 2
[11] = 24 h, 10 µM, compound concentration 10 uM, replicate 1
[12] = 24 h, 10 µM, compound concentration 10 uM, replicate 2
[13] = 48 h, 1 µM, compound concentration 1 uM, replicate 1
[14] = 48 h, 1 µM, compound concentration 1 uM, replicate 2
[15] = 48 h, 10 µM, compound concentration 10 uM, replicate 1
[16] = 48 h, 10 µM, compound concentration 10 uM, replicate 2

Compound: CC(Cc1ccc(O)c(O)c1)C(C)Cc1ccc(O)c(O)c1 (centres undefined) [NORDIHYDROGUAIARETIC ACID]
- Growth Rate (HEK-293T; [1]): 1
- Growth Rate (HEK-293T; 0 h, replicate number 2, timepoint 0 hours): 0
- Growth Rate (HEK-293T; 6 h, replicate number 1, timepoint 6 hours): 0
- Growth Rate (HEK-293T; [2]): 0
- Growth Rate (HEK-293T; [3]): 0
- Growth Rate (HEK-293T; [4]): 0
- Growth Rate (U2OS; [1]): 0
- Growth Rate (U2OS; 6 h, replicate number 2, timepoint 6 hours): 0
- Growth Rate (U2OS; [2]): 0
- Growth Rate (U2OS; [3]): 0
- Growth Rate (U2OS; [4]): 0
- Population Apoptotic (%) (Fibroblast; [5]): 66%
- Population Fragmented Nuclei (%) (Fibroblast; [5]): 19%
- Population Healthy Nuclei (%) (Fibroblast; [5]): 50%
- Population Hoechst High Intensity Objects (%) (Fibroblast; [5]): 5%
- Population Membrane Permeable-Phenotype (%) (Fibroblast; [5]): 19%
- Population Mitochondria Different-Phenotype (%) (Fibroblast; [5]): 4%
- Population Mitotic Cells (%) (Fibroblast; [5]): 33%
- Population Normal (%) (Fibroblast; [5]): 94%
- Population Pyknosed Nuclei (%) (Fibroblast; [5]): 29%
- Population Tubulin-Different-Phenotype (%) (Fibroblast; [5]): 19%
- Total Cell Count (Fibroblast; [5]): 170
- Population Apoptotic (%) (Fibroblast; [6]): 0%
- Population Fragmented Nuclei (%) (Fibroblast; [6]): 3%
- Population Healthy Nuclei (%) (Fibroblast; [6]): 93%
- Population Hoechst High Intensity Objects (%) (Fibroblast; [6]): 15%
- Population Membrane Permeable-Phenotype (%) (Fibroblast; [6]): 0%
- Population Mitochondria Different-Phenotype (%) (Fibroblast; [6]): 1%
- Population Mitotic Cells (%) (Fibroblast; [6]): 100%
- Population Normal (%) (Fibroblast; [6]): 84%
- Population Pyknosed Nuclei (%) (Fibroblast; [6]): 3%
- Population Tubulin-Different-Phenotype (%) (Fibroblast; [6]): 25%
- Population Apoptotic (%) (Fibroblast; [7]): 87%
- Population Fragmented Nuclei (%) (Fibroblast; [7]): 19%
- Population Healthy Nuclei (%) (Fibroblast; [7]): 46%
- Population Hoechst High Intensity Objects (%) (Fibroblast; [7]): 14%
- Population Membrane Permeable-Phenotype (%) (Fibroblast; [7]): 18%
- Population Mitochondria Different-Phenotype (%) (Fibroblast; [7]): 6%
- Population Mitotic Cells (%) (Fibroblast; [7]): 12%
- Population Normal (%) (Fibroblast; [7]): 85%
- Population Pyknosed Nuclei (%) (Fibroblast; [7]): 33%
- Population Tubulin-Different-Phenotype (%) (Fibroblast; [7]): 13%
- Population Apoptotic (%) (Fibroblast; [8]): 0%
- Population Fragmented Nuclei (%) (Fibroblast; [8]): 2%
- Population Healthy Nuclei (%) (Fibroblast; [8]): 91%
- Population Hoechst High Intensity Objects (%) (Fibroblast; [8]): 6%
- Population Membrane Permeable-Phenotype (%) (Fibroblast; [8]): 2%
- Population Mitochondria Different-Phenotype (%) (Fibroblast; [8]): 10%
- Population Mitotic Cells (%) (Fibroblast; [8]): 100%
- Population Normal (%) (Fibroblast; [8]): 93%
- Population Pyknosed Nuclei (%) (Fibroblast; [8]): 5%
- Population Tubulin-Different-Phenotype (%) (Fibroblast; [8]): 38%
- Total Cell Count (Fibroblast; [8]): 70
- Population Apoptotic (%) (Fibroblast; [9]): 50%
- Population Fragmented Nuclei (%) (Fibroblast; [9]): 20%
- Population Healthy Nuclei (%) (Fibroblast; [9]): 63%
- Population Hoechst High Intensity Objects (%) (Fibroblast; [9]): 6%
- Population Membrane Permeable-Phenotype (%) (Fibroblast; [9]): 22%
- Population Mitochondria Different-Phenotype (%) (Fibroblast; [9]): 3%
- Population Mitotic Cells (%) (Fibroblast; [9]): 50%
- Population Normal (%) (Fibroblast; [9]): 93%
- Population Pyknosed Nuclei (%) (Fibroblast; [9]): 16%
- Population Tubulin-Different-Phenotype (%) (Fibroblast; [9]): 25%
- Total Cell Count (Fibroblast; [9]): 165
- Population Apoptotic (%) (Fibroblast; [10]): 0%
- Population Fragmented Nuclei (%) (Fibroblast; [10]): 2%
- Population Healthy Nuclei (%) (Fibroblast; [10]): 94%
- Population Hoechst High Intensity Objects (%) (Fibroblast; [10]): 7%
- Population Membrane Permeable-Phenotype (%) (Fibroblast; [10]): 0%
- Population Mitochondria Different-Phenotype (%) (Fibroblast; [10]): 8%
- Population Mitotic Cells (%) (Fibroblast; [10]): 100%
- Population Normal (%) (Fibroblast; [10]): 92%
- Population Pyknosed Nuclei (%) (Fibroblast; [10]): 2%
- Population Tubulin-Different-Phenotype (%) (Fibroblast; [10]): 23%
- Population Apoptotic (%) (Fibroblast; [11]): 87%
- Population Fragmented Nuclei (%) (Fibroblast; [11]): 18%
- Population Healthy Nuclei (%) (Fibroblast; [11]): 62%
- Population Hoechst High Intensity Objects (%) (Fibroblast; [11]): 17%
- Population Membrane Permeable-Phenotype (%) (Fibroblast; [11]): 7%
- Population Mitochondria Different-Phenotype (%) (Fibroblast; [11]): 5%
- Population Mitotic Cells (%) (Fibroblast; [11]): 12%
- Population Normal (%) (Fibroblast; [11]): 82%
- Population Pyknosed Nuclei (%) (Fibroblast; [11]): 19%
- Population Tubulin-Different-Phenotype (%) (Fibroblast; [11]): 7%
- Population Apoptotic (%) (Fibroblast; [12]): 16%
- Population Fragmented Nuclei (%) (Fibroblast; [12]): 2%
- Population Healthy Nuclei (%) (Fibroblast; [12]): 90%
- Population Hoechst High Intensity Objects (%) (Fibroblast; [12]): 5%
- Population Membrane Permeable-Phenotype (%) (Fibroblast; [12]): 1%
- Population Mitochondria Different-Phenotype (%) (Fibroblast; [12]): 9%
- Population Mitotic Cells (%) (Fibroblast; [12]): 83%
- Population Normal (%) (Fibroblast; [12]): 94%
- Population Pyknosed Nuclei (%) (Fibroblast; [12]): 7%
- Population Tubulin-Different-Phenotype (%) (Fibroblast; [12]): 61%
- Population Apoptotic (%) (Fibroblast; [13]): 60%
- Population Fragmented Nuclei (%) (Fibroblast; [13]): 20%
- Population Healthy Nuclei (%) (Fibroblast; [13]): 75%
- Population Hoechst High Intensity Objects (%) (Fibroblast; [13]): 8%
- Population Membrane Permeable-Phenotype (%) (Fibroblast; [13]): 25%
- Population Mitochondria Different-Phenotype (%) (Fibroblast; [13]): 0%
- Population Mitotic Cells (%) (Fibroblast; [13]): 40%
- Population Normal (%) (Fibroblast; [13]): 91%
- Population Pyknosed Nuclei (%) (Fibroblast; [13]): 3%
- Population Tubulin-Different-Phenotype (%) (Fibroblast; [13]): 16%
- Total Cell Count (Fibroblast; [13]): 162
- Population Apoptotic (%) (Fibroblast; [14]): 66%
- Population Fragmented Nuclei (%) (Fibroblast; [14]): 25%
- Population Healthy Nuclei (%) (Fibroblast; [14]): 70%
- Population Hoechst High Intensity Objects (%) (Fibroblast; [14]): 20%
- Population Membrane Permeable-Phenotype (%) (Fibroblast; [14]): 17%
- Population Mitotic Cells (%) (Fibroblast; [14]): 33%
- Population Normal (%) (Fibroblast; [14]): 80%
- Population Pyknosed Nuclei (%) (Fibroblast; [14]): 4%
- Population Tubulin-Different-Phenotype (%) (Fibroblast; [14]): 21%
- Total Cell Count (Fibroblast; [14]): 90
- Population Apoptotic (%) (Fibroblast; [15]): 92%
- Population Fragmented Nuclei (%) (Fibroblast; [15]): 33%
- Population Healthy Nuclei (%) (Fibroblast; [15]): 52%
- Population Hoechst High Intensity Objects (%) (Fibroblast; [15]): 15%
- Population Membrane Permeable-Phenotype (%) (Fibroblast; [15]): 6%
- Population Mitotic Cells (%) (Fibroblast; [15]): 7%
- Population Normal (%) (Fibroblast; [15]): 84%
- Population Pyknosed Nuclei (%) (Fibroblast; [15]): 14%
- Population Tubulin-Different-Phenotype (%) (Fibroblast; [15]): 0%
- Population Apoptotic (%) (Fibroblast; [16]): 100%
- Population Fragmented Nuclei (%) (Fibroblast; [16]): 20%
- Population Healthy Nuclei (%) (Fibroblast; [16]): 77%
- Population Hoechst High Intensity Objects (%) (Fibroblast; [16]): 11%
- Population Membrane Permeable-Phenotype (%) (Fibroblast; [16]): 9%
- Population Mitochondria Different-Phenotype (%) (Fibroblast; [16]): 0%
- Population Mitotic Cells (%) (Fibroblast; [16]): 0%
- Population Normal (%) (Fibroblast; [16]): 88%
- Population Pyknosed Nuclei (%) (Fibroblast; [16]): 1%
- Population Tubulin-Different-Phenotype (%) (Fibroblast; [16]): 2%
